MC4R barr agon – agonists of human melanocortin 4 receptor (MC4R) beta-arrestin; activation, % at 8.9 µM; U2OS MC4R beta-arrestin complementation, luminescence; percent of melanotan II response, DMSO zero; P32245; 0.98% of 360,000 active;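 active = activation above a per-plate cutoff, the mean activation of sample wells on that plate plus 3 SD, cut at about 8% in these data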
Beta2AR agonist – agonists of human beta-2 adrenergic receptor inducing internalization; P07550; Am2.2-beta2AR cells, FAP receptor internalization, flow cytometry; response, % (test concentration not listed); 0.43% of 340,000 active; AID 504454;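 active = response above a set limit, near 3 SD of response in nonfluorescent compounds, cut at about 42% in these data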
HTR2A ag – agonists of mouse serotonin 5-HT2A receptor (HTR2A). CHO-K1 mHTR2A beta-arrestin complementation, luminescence; percent of 30 µM serotonin response. activation, % at 7.6 µM. P35363. 0.66% of 360,000 active. AID 624169;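 active = activation above a run cutoff, the mean activation of all tested compounds plus 3 SD, cut at about 14% in these data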
Target sequence (P35363 whole entry, looked up): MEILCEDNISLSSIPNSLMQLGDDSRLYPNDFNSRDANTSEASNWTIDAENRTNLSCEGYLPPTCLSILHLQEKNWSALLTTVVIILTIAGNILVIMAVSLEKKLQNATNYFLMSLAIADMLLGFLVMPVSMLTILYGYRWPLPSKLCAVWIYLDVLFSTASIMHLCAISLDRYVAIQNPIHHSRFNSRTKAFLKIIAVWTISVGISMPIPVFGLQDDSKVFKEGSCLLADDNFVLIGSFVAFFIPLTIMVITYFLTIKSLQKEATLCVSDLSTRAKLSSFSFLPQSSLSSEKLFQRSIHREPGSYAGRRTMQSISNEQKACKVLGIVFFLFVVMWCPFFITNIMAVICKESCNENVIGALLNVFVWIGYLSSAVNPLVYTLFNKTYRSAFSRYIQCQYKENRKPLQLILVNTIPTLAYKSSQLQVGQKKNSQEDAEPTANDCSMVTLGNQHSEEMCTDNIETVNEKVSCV
MC4R antag cAMP – blocks human MC4R cAMP signaling. P32245. inhibition, % at 6.5 µM. 0.48% of 360,000 active. MC4R-expressing cells, MTII-stimulated cAMP, LANCE TR-FRET;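 active = inhibition above its plate's cutoff, the mean of tested wells on that plate plus 3 SD, cut at about 29% in these data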
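System – human MC4R-expressing U2OS cells · Also added – Melanotan II · Dosing – one concentration, 6.5 µM nominal · Timing – 30-min compound, 1-h challenge, 1-h detection, room temperature · Measured by – Eu-cAMP/anti-cAMP TR-FRET, emission 671 nm · Replicates – singlicate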
TAAR1 antag – human TAAR1 antagonism | Q96RJ0 | CHO RD-HGA16 TAAR1, Fluo-8 calcium fluorescence, antagonist | inhibition, % at 3 µM | 1.5% of 360,000 active | AID 624466;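 active = inhibition above a per-plate cutoff, the mean inhibition of test compounds on that plate plus 3 SD, cut at about 49% in these data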
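Assay system: CHO-derived RD-HGA16 cells stably expressing human TAAR1 plus Gα16. Timing: 140 s kinetic read after compound, 140 s after agonist. Technique: kinetic Fluo-8 calcium fluorescence measurement. Measure: % inhibition of agonist calcium response.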
TAAR1 agonist – human TAAR1 agonism. Q96RJ0. CHO RD-HGA16 TAAR1, Fluo-8 calcium fluorescence; vehicle wells 0%, saturating PEA agonist 100%. activation, % at 3 µM. 0.99% of 360,000 active;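 active = activation above the mean activation of all test compounds in the run plus 3 SD, cut at about 38% in these data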
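Assay system: CHO-derived RD-HGA16 cells with stable Gα16 and human TAAR1; timing: 17-24 h seeding, 75 min 37 °C dye, 30 min RT; read-out: % activation from peak over basal fluorescence ratio, DMSO-to-PEA scaled; measured by: kinetic Fluo-8 calcium fluorescence; benchmarks: low control DMSO, high control PEA (EC100); doses: 3 µM single concentration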
OPRM1 ag – activates human mu opioid receptor in HTR2A counterscreen; shares compounds with HTR2A ag; U2OS OPRM1 beta-arrestin PathHunter, luminescence; DMSO 0%, DAMGO 9.3 µM 100%; activation, % at 9.3 µM; 5.3% of 2,300 active; AID 624380;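 active = mean activation above the mean of DMSO-only wells plus 3 SD, cut at about 0.5% in these data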
m5-HT2A ag conf – mouse HTR2A agonism confirmed | shares compounds with HTR2A ag | CHO-K1 PathHunter beta-arrestin recruitment, luminescence; DMSO 0%, 30 µM serotonin 100% | activation, % at 7.6 µM | 19% of 2,300 active;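 active = mean activation across triplicates above the hit threshold derived in the original primary screen, cut at about 15% in these data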
Each line names hits and unclear results; the compound was inactive in the other large screens (follow-up assays come after a bar, where shown). Sampled rows, rich in hits. Any-hit rate of the full collection: about 4.3%.

CCCCN1C(=O)C(=O)c2cc(Cl)ccc21	none
O=C(NS(=O)(=O)c1ccc(NC(=O)C2CCCO2)cc1)c1ccccc1 (centres undefined)	none
CC(C)(C)C(=O)NCc1ccc(C(=O)CSc2nnc(-c3ccncc3)n2C2CC2)s1	HTR2A ag 16.0 | OPRM1 ag inactive | m5-HT2A ag conf inactive
COc1ccc2oc(C(=O)OCC(=O)Nc3ccccc3)c(C)c2c1	none
OC(c1ccc(F)cc1)c1ncc(-c2ccc(Oc3ccccc3)cc2)[nH]1 (centres undefined)	none (no result: Beta2AR agonist)
Cc1ccc(-n2c(C)nnc2SCC(=O)N(C)c2c(N)n(Cc3ccccc3)c(=O)[nH]c2=O)cc1	HTR2A ag 17 | OPRM1 ag inactive | m5-HT2A ag conf inactive
COc1cc(/C=C/C(=O)OCC(=O)NC(C)c2ccccc2)cc(OC)c1OC (centres undefined)	HTR2A ag 15 | OPRM1 ag inactive | m5-HT2A ag conf inactive
COC(=O)N(C)C[C@@H]1OCc2cn(nn2)CCCC(=O)N([C@@H](C)CO)C[C@H]1C	none (no result: Beta2AR agonist)
O=C(Cc1ccccc1)NNC1CC(=O)N(c2ccc(Oc3ccccc3)cc2)C1=O (centres undefined)	HTR2A ag 17 | OPRM1 ag inactive | m5-HT2A ag conf inactive
O=C(NNC(=O)C1CCC1)c1ccc(F)cc1	none (no result: Beta2AR agonist)
CS(=O)(=O)n1nc(OC(=O)c2cccs2)cc1N	none
O=C(NCc1ccccc1Cl)C(=O)NCC1OCCN1S(=O)(=O)c1ccc(F)cc1 (centres undefined)	HTR2A ag 16 | OPRM1 ag inactive | m5-HT2A ag conf inactive
CC(C)(C)C(=O)Nc1nnc([C@H]2C[C@H](O)[C@@H](CO)O2)s1	none (no result: Beta2AR agonist)
O=C(Cc1ccc(Cl)cc1Cl)NCc1cccnc1	none
CN(C)Cc1c(C(C)(C)O)[nH]c2ccc(C(F)(F)F)cc12	HTR2A ag 23 | OPRM1 ag inactive | m5-HT2A ag conf 20
COc1ccc(C2=NN(C(=O)CCC(=O)O)C(c3ccc([N+](=O)[O-])cc3)C2)cc1 (centres undefined)	HTR2A ag 18.9 | OPRM1 ag inactive | m5-HT2A ag conf inactive
CCN1C(C#N)=C(C#N)N=C(C)CC1(C)C	HTR2A ag 24.9 | OPRM1 ag inactive | m5-HT2A ag conf inactive
O=C(COC(=O)CCC(=O)c1ccc(Cl)cc1)NCCc1ccccc1	HTR2A ag 18.3 | OPRM1 ag inactive | m5-HT2A ag conf inactive
CC(=O)Nc1cc([N+](=O)[O-])ccc1OCc1ccccc1	none
CS(=O)(=O)N1CCN(c2nnc(-c3ccccc3)c3ccccc23)CC1	none
CC(C)c1ccc(C(C(C(=O)c2ccccc2)N2CCOCC2)N2CCOCC2)cc1 (centres undefined)	none
N=c1n(Cc2ccccc2)c2ccccc2n1Cc1ccccc1	none
Cc1cccc(-n2ncc3c2CCCC3NC(=O)CCN2CCCO2)c1C (centres undefined)	HTR2A ag 16 | OPRM1 ag inactive | m5-HT2A ag conf inactive
CCOc1ccc(CCNC(=O)c2nnn(CC(=O)Nc3ccc(OC)c(OC)c3)c2N)cc1OCC	none
O=c1c2ccccc2nc(/C=C/c2c[nH]c3ccccc23)n1CCO	HTR2A ag 14.5 | OPRM1 ag inactive | m5-HT2A ag conf inactive
CC1N=C(SCC(=O)c2ccc(F)cc2)N2C(C)N=C(SCC(=O)c3ccc(F)cc3)N12 (centres undefined)	none (no result: Beta2AR agonist)
